Results published in ChEMBL document CHEMBL2169817, “Development of novel bisphosphonate prodrugs of doxorubicin for targeting bone metastases that are cleaved pH dependently or by cathepsin B: synthesis, cleavage properties, and binding properties to hydroxyapatite as well as bone matrix” (J Med Chem, 2012).
Active and inactive are the calls of the source. The calls are words filed in the database; no cut-off is given here.

Tests used:
[1] = system: Plasma; assay: Stability in human plasma assessed as anthracycline derivative formation over 6 hrs by HPLC analysis; format: ADME, cell-free
How it was run: (§1)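 Prodrug stock (3 mM in 10 mM sodium phosphate, 0.15 M NaCl, pH 7.4) added to EDTA-anticoagulated plasma from healthy volunteers, final 600 μM. Incubated at 37 °C for 0, 0.5, 1, 3 and 6 h. Samples centrifuged; supernatant analysed by C18 RP-HPLC with detection at 495 nm.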

[2] = system: Mus musculus; assay: Toxicity in Balb/c nude mouse assessed as anemia at 24 mg/kg, iv of doxorubicin equivalents administered once a week on days 7, 14 and 21 measured 13 days post-last dose; format: organism-based; set-up: dose 24 mg/kg, route intravenous; settings: in vivo, 312 h
How it was run: (§2)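 Female Balb/C nude mice, five weeks old, about 20 g, three per group. Prodrug dissolved at 3.4 mM in sterile 10 mM sodium phosphate/sodium chloride buffer, pH 7.4. Given i.v. once weekly for three weeks at 8, 16 or 24 mg/kg doxorubicin equivalents. Behaviour and welfare checked daily, body weight every two days, observation over four weeks.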

[3] = Prodrug conversion assessed as doxorubicin formation at pH 5.5 at 600 uM by HPLC analysis; format: physicochemical; settings: pH 5.5, 600 µM; TDE = time-dependent effect
How it was run: (§3)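 Prodrug at a final 2.4 mM in 4 mM sodium phosphate, 150 mM NaCl (pH 7.4), brought to pH 5.5 with 50 mM sodium acetate (pH 4.5). Held at room temperature; samples diluted to 600 μM and analysed by isocratic C18 HPLC (30% CH₃CN/10 mM phosphate pH 7.8) at 5–300 min.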

[4] = Toxicity in iv dosed Balb/c nude mouse administered as doxorubicin equivalents once a week for 3 weeks; format: organism-based; settings: in vivo; how it was run: as §2
[5] = system: Hydroxyapatite; assay: Binding affinity to bone mineral hydroxyapatite at pH 7.4 at 300 uM after 1 hr by photometric analysis
How it was run: (§4)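 Compound diluted to 300 μM (checked by absorbance at 495 nm, ε 10650 M⁻¹ cm⁻¹) in 4 mM sodium phosphate, 150 mM NaCl at pH 6.0 or 7.4. Hydroxyapatite (30 equiv) added, stirred at 37 °C. Parallel solution without HA as control. Centrifuged at 0–6 h and 20 h; supernatant A495 read. Mean of three measurements. % bound = (conc without HA − conc with HA)/conc without HA × 100.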

[6] = system: Mus musculus; assay: Toxicity in Balb/c nude mouse assessed as adverse effects at 8 mg/kg, iv of doxorubicin equivalents administered once a week on days 0, 7 and 14 measured after 1 week; format: organism-based; set-up: dose 8 mg/kg, route intravenous; settings: in vivo, 168 h; how it was run: as §2
[7] = system: Hydroxyapatite; assay: Binding affinity to bone mineral hydroxyapatite at pH 6 at 300 uM after 1 hr by photometric analysis; how it was run: as §4
[8] = system: Hydroxyapatite; assay: Binding affinity to bone mineral hydroxyapatite at pH 7.4 at 300 uM after 5 hrs by photometric analysis; how it was run: as §4
[9] = system: Mus musculus; assay: Toxicity in Balb/c nude mouse assessed as change in body weight at 24 mg/kg, iv of doxorubicin equivalents administered once a week on days 7, 14 and 21; format: organism-based; set-up: dose 24 mg/kg, route intravenous; settings: in vivo; how it was run: as §2
[10] = system: Mus musculus; assay: Toxicity in Balb/c nude mouse assessed as adverse effects at 16 mg/kg, iv of doxorubicin equivalents administered once a week on days 7, 14 and 21; format: organism-based; set-up: dose 16 mg/kg, route intravenous; settings: in vivo; how it was run: as §2
[11] = Half life of the compound at pH 5.5 at 600 uM by HPLC analysis; format: physicochemical; how it was run: as §3
[12] = system: Plasma; assay: Stability in human plasma assessed as doxorubicin formation over 6 hrs by HPLC analysis; format: ADME, cell-free; how it was run: as §1
[13] = Binding affinity to bovine bone matrix at pH 6 at 300 uM after 4 hrs by spectrophotometric analysis; format: ADME, Bos taurus; settings: cattle, pH 6, 4 h
How it was run: (§5)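 Cortical bovine backbone bone cut into 6×4×1 mm pieces, washed with water and absolute ethanol, dried. About 50 mg bone stirred at 37 °C with 300 μM prodrug in 4 mM Na₂HPO₄, 150 mM NaCl, pH 6.0 or 7.4. Control without bone. Centrifuged, supernatant A495 read. % bound = (conc without bone − conc with bone)/conc without bone × 100.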

[14] = system: Mus musculus; assay: Toxicity in Balb/c nude mouse assessed as mortality at 24 mg/kg, iv of doxorubicin equivalents administered once a week on days 7, 14 and 21 measured 13 days post-last dose; format: organism-based; set-up: dose 24 mg/kg, route intravenous; settings: in vivo, 312 h; how it was run: as §2
[15] = system: Mus musculus; assay: Toxicity in Balb/c nude mouse assessed as adverse effects at 24 mg/kg, iv of doxorubicin equivalents administered once a week on days 7, 14 and 21; format: organism-based; set-up: dose 24 mg/kg, route intravenous; settings: in vivo; how it was run: as §2
[16] = species on record: Bos taurus; assay: Binding affinity to bovine bone matrix at pH 7.4 at 300 uM after 4 hrs by spectrophotometric analysis; how it was run: as §5
[17] = system: Mus musculus; assay: Toxicity in Balb/c nude mouse assessed as weight loss at 8 mg/kg, iv of doxorubicin equivalents administered once a week on days 0, 7 and 14 measured after 1 week; format: organism-based; set-up: dose 8 mg/kg, route intravenous; settings: in vivo, 168 h; how it was run: as §2
[18] = system: Hydroxyapatite; assay: Binding affinity to bone mineral hydroxyapatite at pH 7.4 at 300 uM by photometric analysis
How it was run: (§6)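 Test compound at 300 μM in 4 mM sodium phosphate with 150 mM NaCl, at pH 6.0 or pH 7.4, concentration checked by absorbance at 495 nm. Hydroxyapatite powder (30 equiv) added, stirred, incubated at 37 °C, with a matching sample without hydroxyapatite as control. Centrifuged at 0–6 h and 20 h. Supernatant A495 read (ε 10650 M⁻¹ cm⁻¹). % bound = (no-HA − HA conc)/no-HA conc × 100. Mean of three measurements.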

[19] = system: Hydroxyapatite; assay: Binding affinity to bone mineral hydroxyapatite at pH 6 at 300 uM by photometric analysis; how it was run: as §6
[20] = […] by HPLC analysis at pH 5 in absence of cathepsin B; format: physicochemical; settings: buffer
[21] = system: Hydroxyapatite; assay: Binding affinity to bone mineral hydroxyapatite at pH 6 at 300 uM up to 24 hrs by photometric analysis; how it was run: as §4
[22] = Half life of the compound by HPLC analysis at pH 5 in presence of cathepsin B; format: physicochemical
How it was run: (§7)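 Prodrug stock (1.5 mM) mixed with human liver cathepsin B (0.4 mg/mL, 23.8 U/mg) in 50 mM sodium acetate, 100 mM NaCl, 4 mM EDTA, 8 mM L-cysteine at pH 5.0 or 6.0. Incubated at 37 °C. Aliquots taken at 5–120 min and analysed by gradient C18 RP-HPLC. Control at pH 5.0 omitted the enzyme.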

[23] = system: Mus musculus; assay: Toxicity in Balb/c nude mouse assessed as mortality at 24 mg/kg, iv of doxorubicin equivalents measured on day 7; format: organism-based; set-up: dose 24 mg/kg, route intravenous; settings: in vivo; how it was run: as §2
[24] = Prodrug conversion assessed as doxorubicin formation after 120 mins by HPLC analysis at pH 5 in presence of cathepsin B; format: physicochemical; settings: pH 5, 2 h; how it was run: as §7
[25] = Prodrug conversion assessed as doxorubicin formation by HPLC analysis at pH 5 in presence of cathepsin B; format: physicochemical; how it was run: as §7
[26] = system: Mus musculus; assay: Toxicity in Balb/c nude mouse assessed as mortality at 16 mg/kg, iv of doxorubicin equivalents measured on day 7; format: organism-based; set-up: dose 16 mg/kg, route intravenous; settings: in vivo; how it was run: as §2
[27] = system: Hydroxyapatite; assay: Binding affinity to bone mineral hydroxyapatite at pH 7.4 at 300 uM after 24 hrs by photometric analysis
[28] = Prodrug conversion assessed as doxorubicin formation after 40 mins by HPLC analysis at pH 6 in presence of cathepsin B; format: physicochemical; settings: pH 6, 40 min; how it was run: as §7

COc1cccc2c1C(=O)c1c(O)c3c(c(O)c1C2=O)C[C@@](O)(/C(CO)=N/NC(=O)CCCCCN1C(=O)CC(SCCCSCC(P(=O)(O)O)P(=O)(O)O)C1=O)C[C@@H]3O[C@H]1C[C@H](N)[C@H](O)[C@H](C)O1.Cl.N.N.N.N (some centres not stated)
Drug metabolism [1]: Active
Activity [2]: Toxic
Drug metabolism [3]: tde
MTD at 504 h [4]: 24 mg/kg
Activity [5]: 50%
Activity [6]: Non-toxic
Activity [7]: 65%
Activity [8]: 80%
Activity [9]: Non-toxic
Activity [10]: Non-toxic
half-life at 600 µM [11]: 2.5 h
Drug metabolism [12]: Active
Activity [13]: 80%
Activity [14]: Toxic
Activity [15]: Non-toxic
Activity [16]: 50%
Activity [17]: Non-toxic

COc1cccc2c1C(=O)c1c(O)c3c(c(O)c1C2=O)C[C@@](O)(C(=O)CO)C[C@@H]3O[C@H]1C[C@H](N)[C@H](O)[C@H](C)O1 [DOXORUBICIN]
Activity [18]: inactive
MTD at 504 h [4]: 8 mg/kg
Activity [13]: Not Active
Activity [19]: inactive
Activity [16]: inactive

COc1cccc2c1C(=O)c1c(O)c3c(c(O)c1C2=O)C[C@@](O)(C(=O)CO)C[C@@H]3O[C@H]1C[C@H](NC(=O)OCc2ccc(NC(=O)[C@H](C)NC(=O)[C@@H](NC(=O)CCCCCN3C(=O)CC(SCCCSCC(P(=O)(O)O)P(=O)(O)O)C3=O)C(C)C)cc2)[C@H](O)[C@H](C)O1.N.N.N.N (some centres not stated)
Stability [20]: Stable
Stability [1]: Stable
MTD at 504 h [4]: 8 mg/kg
Activity [5]: 50%
Activity [6]: Non-toxic
Activity [7]: 65%
Activity [8]: 90%
Activity [21]: 90%
half-life [22]: 0.75 h
Stability [12]: Stable
Activity [13]: 80%
Activity [23]: Toxic
Drug metabolism [24]: Active
Activity [16]: 50%
Drug metabolism [25]: Active
Activity [17]: Non-toxic
Activity [26]: Toxic
Activity [27]: 100%
Drug metabolism [28]: Active

COc1cccc2c1C(=O)c1c(O)c3c(c(O)c1C2=O)C[C@@](O)(C(=O)CO)C[C@@H]3O[C@H]1C[C@H](NC(=O)OCc2ccc(NC(=O)[C@H](CCCCN)NC(=O)[C@H](Cc3ccccc3)NC(=O)CCCCCN3C(=O)CC(SCCCSCC(P(=O)([O-])[O-])P(=O)([O-])[O-])C3=O)cc2)[C@H](O)[C@H](C)O1.O=C(O)C(F)(F)F.[Na+].[Na+].[Na+].[Na+] (some centres not stated)
Drug metabolism [25]: Active
